STAT1 activator = STAT1 signaling activation; NIH 3T3 STAT1-luciferase reporter, IFN-gamma, luminescence; 100% = IFN-gamma alone, no compound; activation (% of control), % at 5.5 µM; 200,000 tested, 2.6% active;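 active means activation above the screen-wide mean activation plus 3 SD, cut at about 130% in these data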;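 further: raw ratio to IFN-gamma control signal so 100% means no change and 0% no light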
STAT3 blocker = reduces IL-6 driven STAT3 reporter signal; U3A cells, IL-6 STAT3-luciferase reporter, luminescence; host cell line lacks STAT1; 190,000 tested, 0.89% active; inhibition, % at 5.5 µM;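 active means inhibition above the mean inhibition across all screened compounds plus 3 SD, cut at about 44% in these data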;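 further: 0% = DMSO only wells and 100% = 100 µM nifuroxazide control wells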
STAT3 act = activators of IL-6 induced STAT3 signaling; activation (% of control), % at 5.6 µM; 190,000 tested, 0.91% active; U3A cells, IL-6 STAT3-luciferase reporter, luminescence; 100% = signal with IL-6 EC80 alone;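 active means activation above the screen-wide mean of compound activation plus 3 SD, cut at about 130% in these data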;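 further: 0% = background luminescence of wells with medium and substrate only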
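Assay system – human STAT1-deficient U3A cells with stable STAT3-luciferase reporter · Also added – IL-6 (33 ng/mL) · Schedule – compound 1 h, then IL-6 6 h at 37 °C · Technique – reporter luminescence signal · Evaluation – % activation versus median of IL-6-stimulated wells · Benchmarks – IL-6-only wells as 100% reference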
STAT1 inh-1 = STAT1 signaling inhibition | NIH 3T3 STAT1-luciferase reporter, IFN-gamma, luminescence | AID 920 | 200,000 tested, 0.35% active | inhibition, % at 5.5 µM;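 active means inhibition above a set limit, the mean inhibition across all tested compounds plus 3 SD, cut at about 34% in these data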;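 further: 0% = IFN-gamma with DMSO and 100% = IFN-gamma with 300 µM nifuroxazide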
STAT1 inh-2 = confirmation of STAT1 signaling inhibitors; shares compounds with STAT1 inh-1; NIH 3T3 STAT1-luciferase reporter, IFN-gamma, luminescence; inhibition, % at 5.5 µM; 200 tested, 55% active;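 active means triplicate mean inhibition exceeding the hit cutoff computed for the primary STAT1 screen, cut at about 35% in these data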;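 further: 0% = DMSO with IFN-gamma and 100% = 300 µM nifuroxazide with IFN-gamma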
NFkB inh = NF-kappaB inhibition in STAT1 inhibitor counter-screen; inhibition, % at 5.7 µM; shares compounds with STAT1 inh-1; 200 tested, 30% active; HEK293T NF-kB luciferase reporter, TNF-alpha induced, luminescence;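 active means inhibition above the mean of solvent-only control wells plus 3 SD of those wells, cut at about 15% in these data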;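 further: 0% = DMSO with TNF-alpha and 100% = MG-132 control with TNF-alpha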
STAT3 inh 2 = STAT3 inhibition in STAT1 inhibitor counter-screen. shares compounds with STAT1 inh-1. U3A cells, IL-6 STAT3 luciferase reporter, luminescence; cells lacking STAT1. inhibition, % at 5.7 µM. 200 tested, 20% active;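 active means inhibition above the mean of solvent-only control wells plus 3 SD, set per campaign, cut at about 25% in these data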;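 further: 0% = IL-6 plus DMSO and 100% = IL-6 plus nifuroxazide control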
Starred values were filed as active, the others as inactive; . = not tested or not shown. An excerpt weighted towards active compounds, which were near 4.3% of everything screened.

SMILES	STAT1 activator	STAT3 blocker	STAT3 act	STAT1 inh-1	STAT1 inh-2	NFkB inh	STAT3 inh 2
Cn1c(C(=O)N2CCN(c3ccc([N+](=O)[O-])cc3)CC2)cc2c(=O)[nH]c3ccccc3c21	51.9	18.6	87.4	50.9*	34.5*	5.3	7.7
CC(C)CNC(=O)COC(=O)c1c2c(nc3ccccc13)/C(=C/c1cccs1)CC2	64.9	4.9	91.8	38.5*	20.6	-14.0	9.7
COc1ccc(-n2c(SCc3ccccn3)nc3c(c2=O)SCC3)cc1OC	63.0	5.0	106.6	39.9*	29.8	-2.2	-23.6
COc1ccc(NC(=O)c2ccc(-c3ccccc3)cc2)cc1S(=O)(=O)N1CCOCC1	64.6	31.0	75.1	38.4*	47.2*	28.6*	15.2
COc1ccc(CCNC(=O)Cn2c(=O)n(-c3cc(F)ccc3F)c(=O)c3sccc32)cc1OC	50.9	8.2	97.2	53.2*	33.5	3.3	7.0
O=C(c1ccc(Cn2c(=S)[nH]c3ccccc3c2=O)cc1)N1CCN(c2ccccn2)CC1	59.3	30.8	79.4	44.3*	35.3*	14.4	27.2*
C=CCOC(=O)C1=C[C@H](c2ccc(Br)cc2)[C@@H](CCCO)[C@H](OCC)O1	65.4	.	.	38.4*	20.8	-6.6	0.5
Cc1ccc(-c2csc3ncnc(Sc4nnc(CN5CCCCCC5=O)o4)c23)cc1	59.6	26.7	80.8	44.0*	55.6*	12.1	21.0
CCOc1cc(-c2noc(N)c2C#N)cc(OCC)c1OCC	63.6	14.4	91.0	39.6*	42.4*	0.2	10.5
CCOC(=O)N1CCN(C(=O)c2ccc(Cn3c(=S)[nH]c4cc5c(cc4c3=O)OCO5)cc2)CC1	41.7	34.8	73.7	63.8*	59.4*	25.9*	25.9*
COC(=O)c1ccc(CN2C(=O)NC(CC(C)C)C2=O)cc1 (stereo unspecified)	100.7	12.2	92.7	-2.7	.	.	.
N#CCC(=O)N/N=C/c1ccc(OCC(=O)Nc2ccc(F)cc2)cc1	103.6	19.1	88.5	-6.1	.	.	.
Cc1ccc2cc(C)c3nnc(SCC(=O)c4cccs4)n3c2c1C	89.0	-10.0	109.1	12.3	.	.	.
CCOC(=O)c1c(C)sc2c1N(C(=O)CCl)c1cc(Cl)ccc1S2	66.9	23.4	82.8	36.1*	40.1*	30.3*	15.4
CCCNC(=O)CCc1c(C)nc2nc(C)nn2c1C	106.2	-0.1	103.0	-7.9	.	.	.
Brc1ccc(C2Nc3cccc4cccc(c34)N2)s1	97.7	-10.2	109.0	2.6	.	.	.
Cn1c(=O)[nH]c(=O)c2c1nc(N1CCCCCC1)n2CCOc1ccccc1	101.0	-1.3	103.2	-3.0	.	.	.
CCCc1nc2ccc(NC(=O)c3cccs3)cc2c(=O)n1Cc1ccc(Cl)cc1	107.0	-4.0	102.4	-7.9	.	.	.
COc1ccc(CCNC(=O)Cn2c(=O)n(-c3ccc(F)cc3F)c(=O)c3sccc32)cc1OC	61.4	7.6	95.4	40.3*	31.4	6.6	11.9
Cc1ccc(C)c(NC(=S)c2ccccn2)c1	123.0	-5.8	108.6	-25.2	.	.	.
CCOC(=O)c1sc(N(Cc2ccccc2)C(=O)COC(=O)c2ccc(O)cc2)nc1C	48.9	5.3	99.4	57.8*	59.5*	56.9*	8.3
Cc1cc(=O)[nH]c(SCC(=O)N(CCC#N)c2ccccc2)c1C#N	99.3	1.3	102.9	-2.2	.	.	.
Cc1cc(C2=NNC(=NC3CCCCC3)SC2)c(C)n1-c1c(C)n(C)n(-c2ccccc2)c1=O	98.6	-13.1	111.0	1.5	.	.	.
COc1ccc(C(=O)/C(C#N)=N/Nc2cccc([N+](=O)[O-])c2)cc1	58.8	24.1	82.4	44.1*	20.9	6.4	1.5
CC1C(=O)NN=C1C(=O)N/N=C\C(Br)=C\c1ccccc1 (stereo unspecified)	24.1	16.6	91.9	81.3*	40.5*	2.9	-22.8
Cc1ccc(-c2cc(C(F)F)nc(S(C)(=O)=O)n2)cc1	69.8	12.3	93.6	33.4	28.6	-25.2	-6.7
COc1ccc(CCNC(=O)Cn2c(=O)n(-c3ccc(F)cc3)c(=O)c3sccc32)cc1OC	52.4	16.9	87.8	50.1*	34.9*	4.4	6.2
COc1ccc(NC(=O)c2cc(-c3cccs3)on2)cc1OC	108.7	11.1	93.7	-9.5	.	.	.

Screening data from PubChem.
